Results taken from ChEMBL document CHEMBL1154235, “Rational design and semisynthesis of betulinic acid analogues as potent topoisomerase inhibitors” (J Nat Prod, 2009).
Activity calls are given as the source filed them. No cut-off for these calls is given here.

Tests used:
[1] = target: DNA topoisomerase 2-alpha (Homo sapiens) (UniProt P11388); assay: Inhibition of topoisomerase 2 alpha catalytic activity assessed as decatenation of kinetoplast DNA at 100 uM after 15 mins by agarose gel electrophoresis
[2] = system: SW948; assay: Antiproliferative activity against human SW948 cells after 3 days by XTT assay; format: functional, cell-based; settings: SW948, 72 h
In short: (§1)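 Cells plated at 4000/well and grown 1 day at 37 °C, then exposed to a range of drug concentrations for 3 more days. Read-out by XTT tetrazolium reduction on a plate reader. Each concentration run in triplicate. IC50 taken from a linear-quadratic fit. Assays repeated two or three times and reported as mean ± SE. HCT-116 kept in modified McCoy's 5a and SW948 in Leibovitz's L-15, each with 10% heat-inactivated FBS and 2 mM L-glutamine.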

[3] = system: HCT-116; assay: Antiproliferative activity against human HCT116 cells after 3 days by XTT assay; format: functional, cell-based; settings: HCT-116, 72 h; in short: as §1
[4] = system: MDA-MB-231; assay: Antiproliferative activity against human MDA-MB-231 cells after 3 days by MTT assay; format: functional, cell-based; settings: MDA-MB-231, 72 h
In short: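 MDA-MB-231 cells kept in RPMI 1640 with 10% heat-inactivated FBS and 25 mM HEPES at 37 °C in 5% CO2. Plated at about 15 000/well and preincubated 1 day, then exposed to compound for 3 days at 37 °C, with doses in triplicate. MTT added for 4 h, formazan dissolved in detergent overnight at room temperature in the dark, OD read at 580 nm against a cell-free blank. Cell numbers from a calibration curve; IC50 from dose-response curves.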

[5] = system: CCRF-CEM; assay: Cytotoxicity against human CCRF-CEM cells assessed as cell growth at 10 uM; format: functional; settings: read-out: Activity
In short: (§2)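 Single-dose screen at 10 µM against the 60 human cell line panel, run by the NCI Developmental Therapeutics Program and scored as cell growth.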

[6] = system: K562; assay: Cytotoxicity against human K562 cells assessed as cell growth at 10 uM; format: functional; settings: read-out: Activity; in short: as §2
[7] = system: MOLT-4; assay: Cytotoxicity against human MOLT4 cells assessed as cell growth at 10 uM; format: functional; settings: read-out: Activity; in short: as §2
[8] = system: RPMI-8226; assay: Cytotoxicity against human RPMI8226 cells assessed as cell growth at 10 uM; format: functional; settings: read-out: Activity; in short: as §2
[9] = system: HOP-62; assay: Cytotoxicity against human HOP62 cells assessed as cell growth at 10 uM; format: functional; settings: read-out: Activity; in short: as §2
[10] = system: HOP-92; assay: Cytotoxicity against human HOP92 cells assessed as cell growth at 10 uM; format: functional; settings: read-out: Activity; in short: as §2
[11] = system: NCI-H226; assay: Cytotoxicity against human NCI-H226 cells assessed as cell growth at 10 uM; format: functional; settings: read-out: Activity; in short: as §2
[12] = system: NCI-H23; assay: Cytotoxicity against human NCI-H23 cells assessed as cell growth at 10 uM; format: functional; settings: read-out: Activity; in short: as §2
[13] = system: NCI-H322M; assay: Cytotoxicity against human NCI-H322M cells assessed as cell growth at 10 uM; format: functional; settings: read-out: Activity; in short: as §2
[14] = system: NCI-H522; assay: Cytotoxicity against human NCI-H522 cells assessed as cell growth at 10 uM; format: functional; settings: read-out: Activity; in short: as §2
[15] = system: COLO 205; assay: Cytotoxicity against human COLO205 cells assessed as cell growth at 10 uM; format: functional; settings: read-out: Activity; in short: as §2
[16] = system: HCC 2998; assay: Cytotoxicity against human HCC2998 cells assessed as cell growth at 10 uM; format: functional; settings: read-out: Activity; in short: as §2
[17] = system: HCT-116; assay: Cytotoxicity against human HCT116 cells assessed as cell growth at 10 uM; format: functional; settings: read-out: Activity; in short: as §2
[18] = system: SW-620; assay: Cytotoxicity against human SW620 cells assessed as cell growth at 10 uM; format: functional; settings: read-out: Activity
[19] = system: SF-268; assay: Cytotoxicity against human SF268 cells assessed as cell growth at 10 uM; format: functional; settings: read-out: Activity; in short: as §2
[20] = system: SF-295; assay: Cytotoxicity against human SF295 cells assessed as cell growth at 10 uM; format: functional; settings: read-out: Activity; in short: as §2
[21] = system: SNB-19; assay: Cytotoxicity against human SNB19 cells assessed as cell growth at 10 uM; format: functional; settings: read-out: Activity; in short: as §2
[22] = system: U-251; assay: Cytotoxicity against human U251 cells assessed as cell growth at 10 uM; format: functional; settings: read-out: Activity
[23] = system: M14; assay: Cytotoxicity against human M14 cells assessed as cell growth at 10 uM; format: functional; settings: read-out: Activity; in short: as §2
[24] = system: MDA-MB-435; assay: Cytotoxicity against human MDA-MB-435 cells assessed as cell growth at 10 uM; format: functional; settings: read-out: Activity; in short: as §2
[25] = system: SK-MEL-28; assay: Cytotoxicity against human SK-MEL-28 cells assessed as cell growth at 10 uM; format: functional; settings: read-out: Activity; in short: as §2
[26] = system: SK-MEL-5; assay: Cytotoxicity against human SK-MEL-5 cells assessed as cell growth at 10 uM; format: functional; settings: read-out: Activity; in short: as §2
[27] = system: UACC-257; assay: Cytotoxicity against human UACC257 cells assessed as cell growth at 10 uM; format: functional; settings: read-out: Activity
[28] = system: OVCAR-3; assay: Cytotoxicity against human OVCAR-3 cells assessed as cell growth at 10 uM; format: functional; settings: read-out: Activity; in short: as §2
[29] = system: OVCAR-4; assay: Cytotoxicity against human OVCAR4 cells assessed as cell growth at 10 uM; format: functional; settings: read-out: Activity; in short: as §2
[30] = system: OVCAR-5; assay: Cytotoxicity against human OVCAR5 cells assessed as cell growth at 10 uM; format: functional; settings: read-out: Activity; in short: as §2
[31] = system: OVCAR-8; assay: Cytotoxicity against human OVCAR8 cells assessed as cell growth at 10 uM; format: functional; settings: read-out: Activity; in short: as §2
[32] = system: SK-OV-3; assay: Cytotoxicity against human SKOV3 cells assessed as cell growth at 10 uM; format: functional; settings: read-out: Activity; in short: as §2
[33] = system: RXF 393; assay: Cytotoxicity against human […] cells assessed as cell growth at 10 uM; format: functional; settings: read-out: Activity; in short: as §2
[34] = system: SN12C; assay: Cytotoxicity against human SN12C cells assessed as cell growth at 10 uM; format: functional; settings: read-out: Activity; in short: as §2
[35] = system: DU-145; assay: Cytotoxicity against human DU145 cells assessed as cell growth at 10 uM; format: functional; settings: read-out: Activity; in short: as §2
[36] = system: MDA-MB-231; assay: Cytotoxicity against human MDA-MB-231 cells assessed as cell growth at 10 uM; format: functional; settings: read-out: Activity; in short: as §2
[37] = Cytotoxicity against human Hs 578T cells assessed as cell growth at 10 uM; format: functional; settings: read-out: Activity; in short: as §2
[38] = system: BT-549; assay: Cytotoxicity against human BT549 cells assessed as cell growth at 10 uM; format: functional; settings: read-out: Activity; in short: as §2
[39] = system: T47D; assay: Cytotoxicity against human T47D cells assessed as cell growth at 10 uM; format: functional; settings: read-out: Activity

Chain of DNA topoisomerase 2-alpha (Homo sapiens) (P11388 whole entry): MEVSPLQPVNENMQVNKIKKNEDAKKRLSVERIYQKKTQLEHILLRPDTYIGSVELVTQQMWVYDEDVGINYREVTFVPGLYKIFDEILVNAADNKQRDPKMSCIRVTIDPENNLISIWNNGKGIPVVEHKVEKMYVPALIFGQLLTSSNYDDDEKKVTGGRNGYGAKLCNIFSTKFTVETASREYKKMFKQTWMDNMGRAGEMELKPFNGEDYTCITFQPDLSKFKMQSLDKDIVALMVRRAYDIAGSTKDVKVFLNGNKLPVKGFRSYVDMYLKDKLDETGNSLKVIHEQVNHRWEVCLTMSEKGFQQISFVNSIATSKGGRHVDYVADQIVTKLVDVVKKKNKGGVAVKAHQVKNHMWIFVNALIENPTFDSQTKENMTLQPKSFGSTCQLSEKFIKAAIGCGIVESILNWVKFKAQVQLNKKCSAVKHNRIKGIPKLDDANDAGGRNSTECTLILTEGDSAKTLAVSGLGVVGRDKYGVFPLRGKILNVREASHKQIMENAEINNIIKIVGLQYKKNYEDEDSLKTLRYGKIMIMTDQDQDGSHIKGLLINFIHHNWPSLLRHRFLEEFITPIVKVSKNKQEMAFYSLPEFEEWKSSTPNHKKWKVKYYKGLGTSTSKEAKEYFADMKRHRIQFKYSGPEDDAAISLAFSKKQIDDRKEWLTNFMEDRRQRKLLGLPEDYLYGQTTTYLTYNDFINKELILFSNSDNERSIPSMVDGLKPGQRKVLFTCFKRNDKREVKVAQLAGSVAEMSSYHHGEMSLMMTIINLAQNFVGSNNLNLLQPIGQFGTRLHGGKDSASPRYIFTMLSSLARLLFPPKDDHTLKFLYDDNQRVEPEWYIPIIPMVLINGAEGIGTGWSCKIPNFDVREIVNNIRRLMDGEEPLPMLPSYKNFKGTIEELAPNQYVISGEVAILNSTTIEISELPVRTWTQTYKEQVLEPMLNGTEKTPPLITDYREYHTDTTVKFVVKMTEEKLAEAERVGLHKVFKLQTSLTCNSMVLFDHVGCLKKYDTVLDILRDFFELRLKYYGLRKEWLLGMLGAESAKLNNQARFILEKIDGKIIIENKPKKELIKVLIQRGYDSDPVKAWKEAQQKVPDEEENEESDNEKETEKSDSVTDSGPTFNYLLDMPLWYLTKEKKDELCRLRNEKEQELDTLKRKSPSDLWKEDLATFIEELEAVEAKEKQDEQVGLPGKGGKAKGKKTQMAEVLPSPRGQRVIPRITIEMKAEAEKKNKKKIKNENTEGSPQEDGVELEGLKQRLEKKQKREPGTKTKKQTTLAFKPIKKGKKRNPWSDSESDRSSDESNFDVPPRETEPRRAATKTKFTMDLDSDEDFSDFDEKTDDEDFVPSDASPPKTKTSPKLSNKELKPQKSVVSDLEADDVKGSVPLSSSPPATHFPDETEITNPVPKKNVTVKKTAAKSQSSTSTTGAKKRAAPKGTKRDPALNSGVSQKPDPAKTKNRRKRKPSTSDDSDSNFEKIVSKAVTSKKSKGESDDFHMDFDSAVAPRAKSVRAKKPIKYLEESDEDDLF

C=C(C)[C@@H]1CC[C@]2(C(O)=S)CC[C@]3(C)[C@H](CC[C@@H]4[C@@]5(C)CC[C@H](O)C(C)(C)[C@@H]5CC[C@]43C)[C@@H]12
inhibition [1]: Active | IC50 [2]: > 25 µM | IC50 [3]: > 25 µM | IC50 [4]: > 25 µM | growth at 10 µM [5]: 99.1% | growth at 10 µM [6]: 127% | growth at 10 µM [7]: 131% | growth at 10 µM [8]: 113% | growth at 10 µM [9]: 80% | growth at 10 µM [10]: 158% | growth at 10 µM [11]: 108% | growth at 10 µM [12]: 93.4% | growth at 10 µM [13]: 109% | growth at 10 µM [14]: 71.9% | growth at 10 µM [15]: 129% | growth at 10 µM [16]: 128% | growth at 10 µM [17]: 85.2% | growth at 10 µM [18]: 92.2% | growth at 10 µM [19]: 92.7% | growth at 10 µM [20]: 98.4% | growth at 10 µM [21]: 113% | growth at 10 µM [22]: 105% | growth at 10 µM [23]: 96% | growth at 10 µM [24]: 91.3% | growth at 10 µM [25]: 141% | growth at 10 µM [26]: 99.7% | growth at 10 µM [27]: 105% | growth at 10 µM [28]: 94.9% | growth at 10 µM [29]: 112% | growth at 10 µM [30]: 119% | growth at 10 µM [31]: 101% | growth at 10 µM [32]: 113% | growth at 10 µM [33]: 112% | growth at 10 µM [34]: 102% | growth at 10 µM [35]: 130% | growth at 10 µM [36]: 114% | growth at 10 µM [37]: 105% | growth at 10 µM [38]: 94.8% | growth at 10 µM [39]: 98.5%
